Measured values from ChEMBL document CHEMBL2346548, “Design, synthesis, and structure-activity relationship studies of tryptanthrins as antitubercular agents” (J Nat Prod, 2013).
≈ marks a conversion by molar mass, not a printed value.

Legend:
Vero = test: Cytotoxicity against african green monkey Vero cells; type: cell-based, Chlorocebus sabaeus; conditions: Chlorocebus sabaeus, Vero; read-out: IC50
[1] = tested on: Mycobacterium tuberculosis; test: Antitubercular activity against Mycobacterium tuberculosis H37Rv incubated at 37 degC for 7 days by microplate alamar blue assay; type: functional; conditions: for MIC: Mycobacterium tuberculosis, H37Rv, 168 h
Procedure, shortened: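 Mtb H37Rv was grown in 7H9 broth with glycerol, Casitone, 10% OADC and 0.05% Tween 80 to OD600 0.4. Compounds were 2-fold serially diluted from DMSO stocks in 7H9, and wells were inoculated at 2 × 10⁵ CFU/mL. After 7 days at 37 °C, Alamar Blue was added and read after a further 24 h. MIC was the lowest concentration preventing the blue-to-pink change.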

[2] = tested on: Mycobacterium tuberculosis; test: Antitubercular activity against non-replicating Mycobacterium tuberculosis H37Rv incubated for 10 days by LORA method; type: functional; conditions: 240 h
Procedure, shortened: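 H37Rv carrying pFCA-luxAB was adapted to low oxygen by gradual self-depletion in a sealed, slowly stirred flask. It was then exposed to compounds for 10 days under anaerobic conditions. Cultures recovered for 28 h in ambient oxygen before n-decanal substrate was added and luminescence read. MIC was the lowest concentration giving a 90% reduction in luminescence versus untreated controls.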

[3] = tested on: Mycobacterium tuberculosis; test: Antitubercular activity against Mycobacterium tuberculosis H37Rv incubated at 37 degC for 14 days in presence of 40% human serum by microplate alamar blue assay; type: functional; conditions: 336 h
Procedure, shortened: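 This is the MABA run in 7H9 broth containing 40% human serum. Compounds were 2-fold serially diluted, and wells were inoculated with H37Rv at 2 × 10⁵ CFU/mL. Incubation was at 37 °C for 14 days, then Alamar Blue was added. MIC was the lowest concentration preventing the blue-to-pink colour change.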

[4] = Solubility in simulated gastric fluid at pH 1.5 by HPLC method; type: physicochemical
Procedure, shortened: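 Compound at 200 μM final in 2% DMSO in simulated gastric fluid, shaken 24 h at room temperature; HPLC-photodiode array detection at 230 nm; duplicate means.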

[5] = Solubility in simulated intestinal fluid at pH 7.6 by HPLC method; type: physicochemical
Procedure, shortened: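 Simulated intestinal fluid medium; each analogue 200 μM final in 2% DMSO, shaken 24 h at room temperature, then HPLC with photodiode array read at 230 nm; duplicate, means given.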

[6] = Efflux ratio in human Caco2 cells incubated for 1 hr at 37 degC by HPLC-MS/MS method; type: ADME, cell-based; conditions: Caco-2
[7] = Permeability across basolateral to apical side in human Caco2 cells incubated for 1 hr at 37 degC by HPLC-MS/MS method; type: ADME, cell-based; conditions: Caco-2
[8] = Metabolic stability in human liver microsomes assessed as parent compound remaining at 1 uM incubated for 1 hr by HPLC-MS/MS method; type: ADME, Microsome; conditions: read-out: Stability
Procedure, shortened: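 Pooled mixed-gender human liver microsomes (0.3 mg/mL protein), 1 μM compound with NADP-regenerating system in phosphate buffer pH 7.4, 1 h at 37 °C; parent measured at start and end by HPLC-MS/MS; duplicate means.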

[9] = Permeability across apical to basolateral side in human Caco2 cells incubated for 1 hr at 37 degC by HPLC-MS/MS method; type: ADME, cell-based; conditions: Caco-2
Procedure, shortened: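 TC7 (Caco-2 subclone) monolayer; 10 μM compound in 1% DMSO in HBSS-MES pH 6.5 on apical donor side, basolateral receiver pH 7.4; shaken 1 h at 37 °C; receiver sampled, HPLC-MS/MS; duplicate means.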

[10] = Aqueous solubility in PBS buffer at pH 7.4 by HPLC method; type: physicochemical; conditions: PBS buffer, read-out: solubility
Procedure, shortened: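 Compound at 200 μM final in 2% DMSO in PBS pH 7.4, shaken 24 h at room temperature; quantified by HPLC with photodiode array detection at 230 nm; duplicate, mean reported.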

[11] = Protein binding in human plasma at 10 uM incubated for 8 hrs at 37 degC by equilibrium dialysis method; type: ADME, cell-free; conditions: read-out: PPB (converted)
Procedure, shortened: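 Equilibrium dialysis: 10 μM compound in 1% DMSO in human plasma vs 0.05 M phosphate buffer pH 7.5 across 12–14 K cutoff membrane, at least 8 h at 37 °C; HPLC-photodiode detection at 230 nm; duplicate means.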

[12] = Distribution coefficient, log D of the compound between n-octanol and PBS buffer at pH 7.4 incubated for 1 hr by shake flask method; type: physicochemical
Procedure, shortened: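 Partition between n-octanol and PBS pH 7.4 after 1 h shaking at room temperature; phases analysed by HPLC with photodiode detection; logD = log10 of organic/aqueous amount.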

CYP2C19 = CYP2C19 (Homo sapiens, UniProt P33261); test: Inhibition of human recombinant CYP2C19 at 10 uM incubated for 60 mins at 37 degC using 3-cyano-7-ethoxycoumarin substrate; type: ADME; conditions: recombinant CYP2C19, probe 3-cyano-7-ethoxycoumarin
CYP2C9 = CYP2C9 (Homo sapiens, UniProt P11712); test: Inhibition of human recombinant CYP2C9 at 10 uM incubated for 80 mins at 37 degC using 7-methoxy-4-trifluoromethylcoumarin substrate; type: ADME; conditions: recombinant CYP2C9, probe 7-methoxy-4-trifluoromethylcoumarin
CYP3A4 = CYP3A4 (Homo sapiens, UniProt P08684); test: Inhibition of human recombinant CYP3A4 at 10 uM incubated for 30 mins at 37 degC using 7-benzyloxy-4-(trifluoromethyl)coumarin substrate; type: ADME; conditions: recombinant CYP3A4, probe 7-benzyloxy-4-(trifluoromethyl)coumarin
CYP3A4, sequence (P08684 whole entry): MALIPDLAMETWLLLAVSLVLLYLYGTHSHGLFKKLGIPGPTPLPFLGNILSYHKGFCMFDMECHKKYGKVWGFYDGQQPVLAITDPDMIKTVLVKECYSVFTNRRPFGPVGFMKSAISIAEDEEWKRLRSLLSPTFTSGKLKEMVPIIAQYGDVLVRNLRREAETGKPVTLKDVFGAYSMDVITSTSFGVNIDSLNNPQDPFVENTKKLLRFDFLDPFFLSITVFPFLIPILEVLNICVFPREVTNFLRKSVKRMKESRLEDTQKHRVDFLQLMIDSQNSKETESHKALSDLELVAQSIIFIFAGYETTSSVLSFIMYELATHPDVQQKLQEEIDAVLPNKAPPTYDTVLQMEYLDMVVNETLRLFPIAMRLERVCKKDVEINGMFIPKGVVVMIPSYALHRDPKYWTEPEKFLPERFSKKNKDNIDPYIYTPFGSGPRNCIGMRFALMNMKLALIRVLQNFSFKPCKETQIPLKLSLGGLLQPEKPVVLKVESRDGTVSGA

CYP2C9, sequence (P11712 whole entry): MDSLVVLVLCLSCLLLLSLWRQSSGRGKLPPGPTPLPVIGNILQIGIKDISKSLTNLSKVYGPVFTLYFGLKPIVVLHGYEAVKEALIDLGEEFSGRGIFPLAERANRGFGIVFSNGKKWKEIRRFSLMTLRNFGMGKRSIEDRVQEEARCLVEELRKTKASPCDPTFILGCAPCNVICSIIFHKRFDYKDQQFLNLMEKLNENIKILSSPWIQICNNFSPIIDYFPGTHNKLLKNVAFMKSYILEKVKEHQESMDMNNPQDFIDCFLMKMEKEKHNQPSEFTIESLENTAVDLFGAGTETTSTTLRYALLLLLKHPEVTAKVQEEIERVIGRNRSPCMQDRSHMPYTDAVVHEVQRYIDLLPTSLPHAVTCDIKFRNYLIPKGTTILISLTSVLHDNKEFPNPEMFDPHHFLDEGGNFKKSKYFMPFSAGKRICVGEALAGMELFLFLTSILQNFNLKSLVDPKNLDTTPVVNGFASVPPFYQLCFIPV
CYP2C19, sequence (P33261 whole entry): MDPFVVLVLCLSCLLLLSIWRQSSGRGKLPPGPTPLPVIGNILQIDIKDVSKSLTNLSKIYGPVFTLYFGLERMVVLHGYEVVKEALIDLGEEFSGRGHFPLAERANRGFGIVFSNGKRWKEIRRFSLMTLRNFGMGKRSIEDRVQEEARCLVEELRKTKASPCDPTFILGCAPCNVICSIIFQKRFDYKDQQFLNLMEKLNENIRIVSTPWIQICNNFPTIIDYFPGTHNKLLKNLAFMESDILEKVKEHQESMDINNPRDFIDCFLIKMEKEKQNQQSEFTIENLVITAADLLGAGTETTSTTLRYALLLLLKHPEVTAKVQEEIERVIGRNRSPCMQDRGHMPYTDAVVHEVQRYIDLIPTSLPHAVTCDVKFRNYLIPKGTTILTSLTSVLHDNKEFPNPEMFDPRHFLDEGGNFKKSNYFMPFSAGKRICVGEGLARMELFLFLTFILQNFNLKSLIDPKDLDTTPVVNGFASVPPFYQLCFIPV

Compound | IC50 (Vero) [µg/mL] | MIC [1] [µg/mL] | MIC90 [2] [µg/mL] | MIC [3] [µg/mL] | solubility [4] [µM] | solubility [5] [µM] | efflux ratio at 1 h [6] | Papp B→A at 1 h [7] [×10⁻⁶ cm/s] | remaining at 1 h, 1 µM [8] [%] | Papp A→B at 1 h [9] [×10⁻⁶ cm/s] | solubility [10] [µM] | fraction unbound at 8 h, 10 µM [11] | logD at 1 h [12] | inhibition at 1 h, 10 µM (CYP2C19) [%] | MBC90 [1] [µg/mL] | inhibition at 80 min, 10 µM (CYP2C9) [%] | inhibition at 0.5 h, 10 µM (CYP3A4) [%]
O=C1c2ccccc2-n2c1nc1ncccc1c2=O | 24 (≈ 96.3 µM) | 4 (≈ 16 µM) | 23 (≈ 92.3 µM) | 8 |  |  |  |  |  |  |  |  |  |  |  |  | 
O=C1c2cc(F)ccc2-n2c1nc1ccccc1c2=O | > 50 | 0.125 (≈ 0.47 µM) | > 50 | 0.5 | 8.5 (≈ 2.26 µg/mL) | 18.8 (≈ 5.01 µg/mL) | > 1 | 29.9 | 46 | 66.6 | 4.9 (≈ 1.3 µg/mL) |  |  |  |  |  | 
O=C1c2ccc(Cl)cc2-n2c1nc1ccccc1c2=O | > 50 | 0.25 (≈ 0.884 µM) | > 50 | 0.5 | 71.9 (≈ 20.3 µg/mL) | 20.3 (≈ 5.74 µg/mL) |  | 0.1 | 27 | 0.4 |  | 0.01 | 2.45 | 4 | 0.5 (≈ 1.77 µM) | 25 | 7
O=C1C2=Nc3ccncc3CN2c2ccc(Cl)cc21 | 3.7 (≈ 13.7 µM) | 2 (≈ 7.42 µM) | 8.3 (≈ 30.8 µM) |  |  |  |  |  |  |  |  |  |  |  |  |  | 
O=C1C2=Nc3ccncc3CN2c2ccccc21 | > 20 | 16 (≈ 68 µM) | > 20 |  |  |  |  |  |  |  |  |  |  |  |  |  | 
O=C1C2=Nc3ccccc3CN2c2ccccc21 | 42 (≈ 179 µM) | 1 (≈ 4.27 µM) | 20 (≈ 85.4 µM) | 2 |  |  |  |  |  |  |  |  |  |  |  |  | 
O=C1c2ccccc2-n2c1nc1ccncc1c2=O | 5.3 (≈ 21.3 µM) | 0.5 (≈ 2.01 µM) | 1.6 (≈ 6.42 µM) | 0.25 |  |  |  |  |  |  |  |  |  |  |  |  | 
O=C1c2cc(Cl)ccc2-n2c1nc1ccncc1c2=O | 8.5 (≈ 30 µM) | 0.25 (≈ 0.881 µM) | 0.68 (≈ 2.4 µM) | 0.25 |  |  |  |  |  |  |  |  |  |  |  |  | 
O=C1c2cc(OC(F)(F)F)ccc2-n2c1nc1cnccc1c2=O | 5.4 (≈ 16.2 µM) | 0.125 (≈ 0.375 µM) | 1.5 (≈ 4.5 µM) | 0.25 |  |  |  |  |  |  |  |  |  |  |  |  | 
O=C1c2cc(Cl)ccc2-n2c1nc1ncccc1c2=O | 5.4 (≈ 19 µM) | 0.125 (≈ 0.441 µM) | 1.4 (≈ 4.94 µM) | 0.125 | 6 (≈ 1.7 µg/mL) | 18.9 (≈ 5.36 µg/mL) | > 1 | 44 | 96 | 73.8 | 8 (≈ 2.27 µg/mL) | 0.051 | 1.77 | 67 | 0.25 (≈ 0.881 µM) | 54 | 62
O=C1c2cc(Br)ccc2-n2c1nc1ccncc1c2=O | > 50 | 1 (≈ 3.05 µM) | > 50 | 0.5 | 45 (≈ 14.8 µg/mL) | 34.4 (≈ 11.3 µg/mL) |  |  | 96 |  | 35.4 (≈ 11.6 µg/mL) |  | 1.6 | 16 | 0.25 (≈ 0.762 µM) | 10 | 14
O=C1c2cc(OC(F)(F)F)ccc2-n2c1nc1ccncc1c2=O | 5.7 (≈ 17.1 µM) | 0.063 (≈ 0.189 µM) | 0.64 (≈ 1.92 µM) | 0.5 |  |  |  |  |  |  |  |  |  |  | 0.125 (≈ 0.375 µM) |  | 
